We go through 41 compounds from ChEMBL document CHEMBL1133624, “Benzothiadiazine dioxide dibenzyl derivatives as potent human cytomegalovirus inhibitors: synthesis and comparative molecular field analysis” (J Med Chem, 2000).

One test deals with MRC5. In words: Concentration required to reduce MRC-5 cell growth by 50%. In kind it is functional. Conditions: Homo sapiens. The essentials:
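MRC-5 fibroblasts seeded at 5 × 10³ cells/well, left to proliferate 24 h, then exposed to different concentrations of test compound (duplicate). After 3 days at 37 °C in 5% CO₂, cell number counted with a Coulter counter.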

Another test concerns Human betaherpesvirus 5. The test can be described thus: Concentration required to reduce viral plaque formation by Human Cytomegalovirus (HCMV) (strain AD-169) in MRC-5 cells. Format: functional, organism-based. Conditions: Human betaherpesvirus 5, MRC5.

The structures appear in SMILES notation.

A word on the CC50: it is the concentration giving 50% cytotoxicity. As usually defined, the IC50 is the concentration that gives 50% inhibition. The low end stands for greater potency, the high end for weaker potency. In the test on MRC5, `O=S1(=O)N=C(OCc2ccccc2)c2ccccc2N1Cc1ccccc1` showed a CC50 of over 66 µM. The compound further returned an IC50 with Human betaherpesvirus 5 of 7.9 µM.
The matching figures for `O=C1c2ccccc2N(Cc2cccc(Cl)c2)S(=O)(=O)N1Cc1ccccc1`: over 60 µM and 3.6 µM.
The matching figures for `O=C1c2ccccc2N(Cc2ccccc2Cl)S(=O)(=O)N1Cc1ccccc1`: over 60 µM and 4.8 µM.
The matching figures for `O=C1c2ccccc2N(Cc2ccc(Cl)cc2)S(=O)(=O)N1Cc1ccc(Cl)cc1`: over 56 µM and 3.3 µM.
`O=C1c2ccccc2N(Cc2ccccc2)S(=O)(=O)N1Cc1ccccc1` came in with a CC50 in the test with MRC5 of over 66 µM. The same compound had an IC50 with Human betaherpesvirus 5 of 5.3 µM.
Compound `O=C1c2ccccc2N(Cc2ccccc2)S(=O)(=O)N1Cc1ccc(Cl)cc1` gave a CC50 in the test on MRC5 of over 60 µM. In addition, the IC50 in the test with Human betaherpesvirus 5 was determined as 6 µM.
The matching figures for `O=C(CN1c2ccccc2C(=O)N(Cc2ccccc2)S1(=O)=O)c1ccccc1`: over 61 µM and 24.6 µM.
The matching figures for `O=C1c2ccccc2N(Cc2ccc(C(F)(F)F)cc2)S(=O)(=O)N1Cc1ccccc1`: over 56 µM and 3.3 µM.
The matching figures for `COc1ccc(CN2C(=O)c3ccccc3N(Cc3ccc(OC)cc3)S2(=O)=O)cc1`: over 57 µM and 57 µM.
As for `COc1ccc(C(=O)CN2c3ccccc3C(=O)N(Cc3ccccc3)S2(=O)=O)cc1`, the 50% cytotoxic concentration (CC50) in the test on MRC5 was over 57 µM. In the test on Human betaherpesvirus 5, this compound returned an IC50 of 3.2 µM.
The matching figures for `O=C1c2ccccc2N(Cc2ccc(-c3ccccc3)cc2)S(=O)(=O)N1Cc1ccc(-c2ccccc2)cc1`: over 47 µM and 47 µM.
Turning to `N#Cc1ccc(CN2c3ccccc3C(=O)N(Cc3ccccc3)S2(=O)=O)cc1`, the CC50 with MRC5 was over 62 µM. Besides, the IC50 in the test on Human betaherpesvirus 5 came out at 8 µM.
The matching figures for `Cc1ccc(CN2c3ccccc3C(OCc3ccccc3)=NS2(=O)=O)cc1`: over 63 µM and 10 µM.
The matching figures for `COc1ccc(CN2c3ccccc3C(OCc3ccccc3)=NS2(=O)=O)cc1`: over 61 µM and 61 µM.
The matching figures for `O=[N+]([O-])c1ccc(COC2=NS(=O)(=O)N(Cc3ccc([N+](=O)[O-])cc3)c3ccccc32)cc1`: over 53 µM and 53 µM.
Consider `COc1ccc(CN2c3ccccc3C(=O)N(Cc3ccccc3)S2(=O)=O)cc1`, for which, in the test with MRC5, the CC50 is over 61 µM. The same compound showed an IC50 in the test with Human betaherpesvirus 5 of 7 µM.
Take `CC(C)CN1c2ccccc2C(=O)N(Cc2ccccc2)S1(=O)=O`: in the test with MRC5, the CC50 was 72 µM. The compound further returned an IC50 in the test on Human betaherpesvirus 5 of 14.5 µM.
The matching figures for `O=C1c2ccccc2N(CCc2ccccc2)S(=O)(=O)N1Cc1ccccc1`: over 64 µM and 7.6 µM.
The matching figures for `C#CCCN1c2ccccc2C(=O)N(Cc2ccccc2)S1(=O)=O`: 77 µM and 76.6 µM.
In the test with MRC5, `Cc1ccc(C(=O)CN2c3ccccc3C(=O)N(Cc3ccccc3)S2(=O)=O)cc1` showed a CC50 of over 59 µM. This compound also yielded an IC50 with Human betaherpesvirus 5 of 2.8 µM.
The matching figures for `O=S1(=O)N=C(OCc2ccc(Cl)c(Cl)c2)c2ccccc2N1Cc1ccc(Cl)c(Cl)c1`: over 48 µM and 48 µM.
The matching figures for `O=C1c2ccccc2N(Cc2ccc(Cl)c(Cl)c2)S(=O)(=O)N1Cc1ccccc1`: over 56 µM and 4 µM.
The matching figures for `O=C1c2ccccc2N(CC2CCCCC2)S(=O)(=O)N1Cc1ccccc1`: over 65 µM and 15.6 µM.
`Cc1ccc(CN2c3ccccc3C(=O)N(Cc3ccccc3)S2(=O)=O)cc1` displayed a CC50 in the test with MRC5 of over 63 µM. Also, the IC50 with Human betaherpesvirus 5 was determined as 2.5 µM.
For the compound `O=C1c2ccccc2N(Cc2ccc([N+](=O)[O-])cc2)S(=O)(=O)N1Cc1ccc([N+](=O)[O-])cc1`, in the test on MRC5, the CC50 was over 53 µM. In the test on Human betaherpesvirus 5, this compound came in with an IC50 of 53 µM.
The matching figures for `O=S1(=O)N=C(OCc2ccccc2)c2ccccc2N1Cc1ccc(Cl)c(Cl)c1`: over 56 µM and 26 µM.
The matching figures for `O=C1c2ccccc2N(Cc2ccc(C(F)(F)F)cc2)S(=O)(=O)N1Cc1ccc(C(F)(F)F)cc1`: over 48 µM and 15 µM.
The matching figures for `O=C1c2ccccc2N(Cc2ccc(Cl)cc2)S(=O)(=O)N1Cc1ccccc1`: over 60 µM and 3.6 µM.
`O=C1c2ccccc2N(Cc2cccc3ccccc23)S(=O)(=O)N1Cc1ccccc1`: the CC50 in the test with MRC5 was over 58 µM. Further, half-maximal inhibition in the test on Human betaherpesvirus 5 (IC50) was put at 11.6 µM.
The matching figures for `O=S1(=O)N=C(OCc2ccc(-c3ccccc3)cc2)c2ccccc2N1Cc1ccc(-c2ccccc2)cc1`: over 47 µM and 47 µM.
The matching figures for `O=C1c2ccccc2N(Cc2ccc(Cl)c(Cl)c2)S(=O)(=O)N1Cc1ccc(Cl)c(Cl)c1`: over 48 µM and 15 µM.
The matching figures for `O=C1c2ccccc2N(CCCc2ccccc2)S(=O)(=O)N1Cc1ccccc1`: over 57 µM and 18.4 µM.
In the test with MRC5, `COc1ccc(CCN2c3ccccc3C(=O)N(Cc3ccccc3)S2(=O)=O)cc1` gave a half-maximal cytotoxic concentration (CC50) of over 59 µM. This compound also registered an IC50 with Human betaherpesvirus 5 of 4 µM.
The matching figures for `O=C1c2ccccc2N(Cc2ccccc2Cl)S(=O)(=O)N1Cc1ccccc1Cl`: over 56 µM and 33 µM.
The matching figures for `O=C1c2ccccc2N(Cc2ccccc2)S(=O)(=O)N1Cc1ccccc1Cl`: over 60 µM and 12 µM.
The matching figures for `O=S1(=O)N=C(OCc2ccc(C(F)(F)F)cc2)c2ccccc2N1Cc1ccc(C(F)(F)F)cc1`: over 48 µM and 23 µM.
In the test on MRC5, `O=C1c2ccccc2N(Cc2cccnc2)S(=O)(=O)N1Cc1ccccc1` gave a CC50 of 66 µM. The IC50 in the test on Human betaherpesvirus 5 came out at 13.1 µM.
The matching figures for `O=C1c2ccccc2N(Cc2ccccc2-c2ccccc2)S(=O)(=O)N1Cc1ccccc1`: over 55 µM and 44 µM.
The matching figures for `N#Cc1ccc(CN2c3ccccc3C(OCc3ccccc3)=NS2(=O)=O)cc1`: over 62 µM and 29 µM.
Regarding `O=C1c2ccccc2N(Cc2ccc([N+](=O)[O-])cc2)S(=O)(=O)N1Cc1ccccc1`, the CC50 in the test with MRC5 was over 59 µM. Also, the IC50 with Human betaherpesvirus 5 is 8 µM.
The matching figures for `Nc1nc2c(ncn2COC(CO)CO)c(=O)[nH]1` [GANCICLOVIR]: over 98 µM and 5.9 µM.
